KLK5 inh – kallikrein 5 (human) inhibition; inhibition, % at 5 µM; 210,000 compounds, 0.59% hits; recombinant hK5, fluorogenic AMC substrate cleavage; AID 873;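 active = inhibition of 40% or more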
Furin inhibitor – blocks human furin protease activity. P09958. purified furin, fluorogenic substrate cleavage. inhibition, % at 20 µM or 30 µM. 220,000 compounds, 0.061% hits; in the data active = inhibition above about 25%
FXIIa inh – blocks human coagulation factor XIIa protease activity | P00748 | purified FXIIa, Boc-QGR-AMC fluorogenic substrate, 2 h | inhibition, % at 5 µM | 220,000 compounds, 0.3% hits | AID 800; in the data active = inhibition above about 40%
FXIa inh – blocks human coagulation factor XIa protease activity; P03951; purified FXIa, Boc-Glu-Ala-Arg-AMC fluorogenic substrate; inhibition, % at 5 µM; 220,000 compounds, 0.14% hits; AID 798;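 active = inhibition of at least 40%; inactive = inhibition below 40%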;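 note: fluorescence of freed AMC excited at 355 nm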
Target sequence (P03951 19-387 limits assumed): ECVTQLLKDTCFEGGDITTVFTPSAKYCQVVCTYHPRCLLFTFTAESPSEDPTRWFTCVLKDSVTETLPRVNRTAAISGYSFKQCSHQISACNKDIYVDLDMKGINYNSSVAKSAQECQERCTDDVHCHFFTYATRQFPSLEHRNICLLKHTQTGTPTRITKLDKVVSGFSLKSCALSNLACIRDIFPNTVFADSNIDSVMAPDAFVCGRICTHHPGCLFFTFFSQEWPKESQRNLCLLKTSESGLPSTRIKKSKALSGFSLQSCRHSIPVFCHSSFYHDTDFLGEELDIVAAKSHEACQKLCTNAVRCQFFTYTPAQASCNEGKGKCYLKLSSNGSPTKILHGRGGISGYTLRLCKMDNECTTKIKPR
Target sequence (P03951 388-625 limits assumed): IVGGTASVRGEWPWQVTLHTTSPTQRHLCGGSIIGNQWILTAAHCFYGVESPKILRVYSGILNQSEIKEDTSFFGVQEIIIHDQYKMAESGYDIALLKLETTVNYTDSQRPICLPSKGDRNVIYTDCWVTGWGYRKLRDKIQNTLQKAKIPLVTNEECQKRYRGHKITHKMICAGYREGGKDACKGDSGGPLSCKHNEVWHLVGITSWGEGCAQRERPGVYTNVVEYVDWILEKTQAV
m-calpain inh – calpain II (pig) inhibition; 220,000 compounds, 0.37% hits; inhibition, % at 16 µM; purified calpain II, fluorogenic peptide substrate, 30 min;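 active = inhibition above about 50%, limit read from the data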
thrombin 1536 – thrombin (human) inhibition; inhibition, % at 5 µM; 220,000 compounds, 0.26% hits; P00734; alpha-thrombin, Boc-VPR-AMC fluorogenic substrate cleavage;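 active = inhibition at or above 40%; inactive = inhibition below 40%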
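System – human alpha-thrombin protein · Reagent – Boc-VPR-AMC substrate, 15 µM final · Compound – 5 µM single dose in 0.2% DMSO · Schedule – reaction at room temperature · Technique – AMC fluorescence at 355 nm excitation and 460 nm emission · Read-out basis – % inhibition relative to enzyme controls and enzyme-free blanks · Control set – no-compound enzyme wells and no-enzyme blanks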
Each line names hits and unclear results; the compound was inactive in the other large screens. Compounds with a hit are over-represented: about 1.4% of the library has one in this group of screens.

CS(=O)(=O)N1CCc2cc(NC(=O)c3ccc(Cl)cc3Cl)ccc21	m-calpain inh 50.4
CCCCNC(=S)N/N=C/c1cc(C)ccc1C	none
Cc1ccc(NCc2cccnc2)c(Br)c1	KLK5 inh 46.7
O=C(Nc1cccc(-c2nc3cccnc3s2)c1)C1c2ccccc2Oc2ccccc21	m-calpain inh 54.5
CC(C)CCNC(=O)[C@H](CC(C)C)NC(=O)[C@H]1O[C@@H]1C(=O)O	m-calpain inh 100.0
CCC(=O)Nc1cccc(C(=O)/C=C/c2ccc(F)cc2)c1	none
CCc1nc2ccccc2c(C(=O)OCC(=O)C(C)(C)C)c1C	thrombin 1536 46.8
CCOC(=O)NC(=O)CSc1nc2ccc([N+](=O)[O-])cc2[nH]1	KLK5 inh 43.7
CC1CCN(c2ccc(NC(=O)c3cccnc3Cl)cc2)CC1	none
CCn1c(SCC(=O)Nc2nccs2)nnc1-c1ccccc1	KLK5 inh 41
Cc1ccc(-n2nc(C)c3c2OC(N)=C(C#N)C3c2ccccc2F)cc1 (stereo unspecified)	none
CN(C)c1cccc(C(=O)NNC(=S)NC2CC3CCC2C3)c1 (stereo unspecified)	none
Cc1c(NC(=O)CCC(=O)N2CCOCC2)c(=O)n(-c2ccccc2)n1C	none
CC1=C(C(=O)Nc2ccc(C)cc2)C(c2ccc(C)o2)C2=C(CC(C)(C)CC2=O)N1 (stereo unspecified)	FXIIa inh 45
Cc1nn(-c2ccccc2)c(N)c1C(O)(C(F)(F)F)C(F)(F)F	KLK5 inh 41.8
CN(C)S(=O)(=O)c1ccc(NC(=O)c2ccc3ncsc3c2)cc1	none
CCOC(=O)Cn1c(S(=O)(=O)Cc2ccc(Cl)cc2)nc(-c2ccccc2)c1-c1ccccc1	none
Cc1cc2ncn(S(=O)(=O)N3CCOCC3)c2cc1C	KLK5 inh 46.7, Furin inhibitor 26.5, thrombin 1536 79.7
COc1ccc(-c2cc(C(=O)OCC(=O)NC(C)(C)C)c3ccccc3n2)cc1	none
NC(=O)NOCc1ccccc1	FXIa inh 45
COC(=O)c1ccc(C)c(N(CCO)CCO)c1	KLK5 inh 56.5
O=C(O)c1ccc(/C=N/N2CCN(Cc3cccc4ccccc34)CC2)cc1	none
COc1ccc(NC(=O)Nc2cccnc2)c(OC)c1	none (no result: KLK5 inh)
Cc1cccc(CN2CCN(CC(=O)N3CCCC3)C2=O)c1	FXIa inh 42.9
O=C(OCn1ncc(Cl)c(Cl)c1=O)c1ccc(F)cc1	none
COc1ccc(S(=O)(=O)Nc2cc3c4c(oc3c3ccccc23)CC(C)(C)CC4=O)cc1	KLK5 inh 48
O=C(Nc1ccccc1Cl)C1CC(=O)N(c2ccccc2)C1 (stereo unspecified)	FXIIa inh 41
COC(=O)c1c(SCC(=O)Nc2ccc(C)cc2)nc(=O)[nH]c1C	KLK5 inh 73.8
COc1cc(/C=C/C(=O)OCc2c(C)noc2C)ccc1OC(F)F	KLK5 inh 54.1
Cc1ccc(NC(=S)NC(=O)c2ccccc2)cc1NC(=S)NC(=O)c1ccccc1	none
Oc1ccc(C[C@@H]2CNC(=S)N2CCCCC2CCCCC2)cc1	m-calpain inh 51
COC(=O)c1c(C)nn(-c2ccccc2)c1N	none
CCCCCCCCCCCCCCCCn1cc[n+](CC(C)=O)c1	m-calpain inh 54
O=C(CSc1c2c(nc3ccccc13)CCCC2)NCc1ccco1	none
COC(=O)c1sccc1NC(=O)/C=C/c1c(Cl)cccc1Cl	FXIIa inh 40
C=CCn1c(SCC(=O)Nc2nc(C)cs2)nnc1C(NC(=O)c1ccccc1)C(C)C (stereo unspecified)	KLK5 inh 51
O=c1c2ccccc2nnn1CSc1nnc(COc2ccc(Cl)cc2)n1Cc1ccco1	KLK5 inh 48
CCOC(=O)C1=C(CNCCc2ccc(Cl)cc2)NC(=O)NC1c1ccc2c(c1)OCO2 (stereo unspecified)	m-calpain inh 53
O=C(CSCCOc1ccccc1)NCc1ccncc1	none
Cc1ccc(NC(=O)CCn2cccc2)cc1C	FXIIa inh 43.0
COc1ccc(NS(=O)(=O)c2cccc(C(=O)OCC(=O)Nc3cc(C)on3)c2)cc1	none
C=CC[N+]1(CC=C)CCOCC1	none
O=C(Nc1ccccc1)ON=C1c2ccccc2-c2ccccc21	none
O=C(Nc1cccc(C(F)(F)F)c1)C(SCCO)c1ccccc1 (stereo unspecified)	none
Cc1ccccc1Oc1ncnc2oc(-c3ccccc3)cc12	KLK5 inh 59
CCOc1cc(NC(=O)c2cccs2)c(OCC)cc1NC(=O)CCC(=O)NCc1ccccn1	none
COc1ccc(OC)c(C(c2nnnn2C2CCCC2)N2CCN(c3ccccc3F)CC2)c1 (stereo unspecified)	m-calpain inh 51
CC(C)C(=O)Nc1cc2c(cc1C(=O)c1ccccc1)OCCO2	none
C=CCn1c(=O)c(C#N)cc2c(=O)n3ccccc3nc21	none (no result: m-calpain inh)
CNC(=S)NNC(=O)c1ccccc1F	m-calpain inh 90
CC(=O)c1ccc(N2C(=O)C3C(C2=O)C(C(=O)c2ccc(Cl)cc2)N2CCCC32)cc1 (stereo unspecified)	KLK5 inh 41.6
COc1ccc(Nc2nc(=O)c3cc([N+](=O)[O-])ccc3s2)cc1	m-calpain inh 60
Nn1c(C2CCCCC2)nc2ccccc2c1=O	FXIIa inh 62, FXIa inh 58
Cc1cc(C)nc(N/C(=N\S(=O)(=O)Cc2ccccc2)Nc2cccc(Cl)c2C)n1	none
COc1ccc(CCNC(=O)CSc2nnc(CNc3ccc(Cl)cc3)o2)cc1OC	none
CCCCNC(=S)N/N=C/c1ccccc1F	m-calpain inh 72.0
CC1=C(C(N)=O)C(c2ccccn2)n2nc(-c3ccccc3Cl)nc2N1 (stereo unspecified)	KLK5 inh 43
CCC(=O)N/C(=N/c1nc(C)cc(C)n1)Nc1ccccc1	none
COc1ccc(Cl)c(S(=O)(=O)N2CCCC2)c1	KLK5 inh 68
CC(=O)c1ccc(NC(=O)c2noc(C(C)C)c2[N+](=O)[O-])cc1	m-calpain inh 95 (no result: KLK5 inh)
COc1ccc(CCN(C(=O)c2ccccc2)C2=CC3CCC(C2)N3C)cc1OC (stereo unspecified)	none
O=S(=O)(Nc1nc2ccccc2nc1Nc1ccc2c(c1)OCO2)c1ccccc1	none
CCOc1ccc(CCNC(=O)c2cc3ccccn3n2)cc1OCC	KLK5 inh 60
O=C(Cc1ccccc1)NC(NC(=S)Nc1cc(Cl)ccc1Cl)C(Cl)(Cl)Cl (stereo unspecified)	FXIIa inh 103, m-calpain inh 51
